In brackets after ≈: the same amount, converted by molar mass. Activity calls are given as the source filed them. No cut-off for these calls is given here.
Columns and labels:
Alternaria longipes [1] = experiment: Antifungal activity against Alternaria longipes CGMCC 3.2875 at 20 ug/ml after 48 hr by Alamar blue assay; assay type: functional, organism-based
Verticillium albo-atrum [2] = experiment: Antifungal activity against Verticillium albo-atrum CGMCC 3.4306 after 48 hr by Alamar blue assay; assay type: functional; details: CGMCC 3.4306, 48 h
How it was run: (§1)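 NCCLS-based broth microdilution, run in triplicate. Fungi were kept on PDA, and the inoculum was grown in broth at 28 °C for 48 h, then set to a final 10^4 hyphae/mL in PDB. Samples were serially diluted from a 10 mg/mL DMSO stock, with 10% Alamar blue as indicator, and incubated at 28 °C for 48 h. Fluorescence was read at 544/590 nm. MIC was the lowest concentration giving complete growth inhibition.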

Fusarium oxysporum [3] = experiment: Antifungal activity against Fusarium oxysporum CGMCC 3.2830 after 48 hr by Alamar blue assay; assay type: functional; details: CGMCC 3.2830, 48 h; how it was run: as §1
Fusarium graminearum [4] = experiment: Antifungal activity against Fusarium graminearum CGMCC 3.2873 after 48 hr by Alamar blue assay; assay type: functional; details: CGMCC 3.2873, 48 h; how it was run: as §1
Fusarium verticillioides [5] = experiment: Antifungal activity against Fusarium verticillioides CGMCC 3.2835 after 48 hr by Alamar blue assay; assay type: functional; details: CGMCC 3.2835, 48 h; how it was run: as §1
Alternaria longipes [6] = experiment: Antifungal activity against Alternaria longipes CGMCC 3.2875 after 48 hr by Alamar blue assay; assay type: functional; details: CGMCC 3.2875, 48 h
How it was run: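 Run in triplicate per NCCLS recommendations. The strain was grown on PDA, and inoculum came from broth cultures (28 °C, 48 h), with a final suspension of 10^4 hyphae/mL in PDB. Samples were serially diluted from a 10 mg/mL DMSO stock, with 10% Alamar blue as indicator. After 28 °C for 48 h, fluorescence was read at Ex/Em 544/590 nm. MIC is the lowest concentration giving complete growth inhibition, taken from inhibition-versus-concentration plots.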

Fusarium oxysporum [7] = experiment: Antifungal activity against Fusarium oxysporum CGMCC 3.2830 at 20 ug/ml after 48 hr by Alamar blue assay; assay type: functional, organism-based
Verticillium albo-atrum [8] = experiment: Antifungal activity against Verticillium albo-atrum CGMCC 3.4306 at 20 ug/ml after 48 hr by Alamar blue assay; assay type: functional, organism-based
Fusarium verticillioides [9] = experiment: Antifungal activity against Fusarium verticillioides CGMCC 3.2835 at 20 ug/ml after 48 hr by Alamar blue assay; assay type: functional, organism-based
Fusarium graminearum [10] = experiment: Antifungal activity against Fusarium graminearum CGMCC 3.2873 at 20 ug/ml after 48 hr by Alamar blue assay; assay type: functional, organism-based

With COC(=O)Nc1nc2ccccc2[nH]1 [CARBENDAZIM] the Activity (Alternaria longipes [1]) was “inactive”, the MIC (Verticillium albo-atrum [2]) was 0.63 µg/mL (≈ 3.3 µM) and the MIC (Fusarium oxysporum [3]) was 0.63 µg/mL (≈ 3.3 µM). It also gave an MIC (Fusarium graminearum [4]) of 2.5 µg/mL (≈ 13.1 µM) and an MIC (Fusarium verticillioides [5]) of 0.63 µg/mL (≈ 3.3 µM).
With CCc1c(OC)cc2c(c1O)C(=O)C=C(OC)[C@@]21C[C@@H](O)C(=O)O1 [PERENNIPORIDE A] the MIC (Verticillium albo-atrum [2]) was 20 µg/mL (≈ 59.8 µM), the MIC (Fusarium oxysporum [3]) was 10 µg/mL (≈ 29.9 µM) and the MIC (Fusarium graminearum [4]) was 20 µg/mL (≈ 59.8 µM). For the same compound, the MIC (Alternaria longipes [6]) was 10 µg/mL (≈ 29.9 µM) and the MIC (Fusarium verticillioides [5]) was 20 µg/mL (≈ 59.8 µM).
With CCc1c(OC)cc2c(c1O)C(=O)C[C@]1(OC)OC(=O)[C@H](O)C[C@@]21O the Activity (Fusarium oxysporum [7]) was “inactive”, the Activity (Alternaria longipes [1]) was “inactive” and the Activity (Verticillium albo-atrum [8]) was “inactive”. The Activity (Fusarium verticillioides [9]) was “inactive” and the Activity (Fusarium graminearum [10]) was “inactive”.
With CCc1c(OC)cc2c(c1O)C(=O)C=C(OC)[C@@]2(O)C[C@@H](O)C(=O)OC the Activity (Fusarium oxysporum [7]) was “inactive”, the Activity (Alternaria longipes [1]) was “inactive” and the Activity (Verticillium albo-atrum [8]) was “inactive”. The Activity (Fusarium verticillioides [9]) was “inactive” and the Activity (Fusarium graminearum [10]) was “inactive”.
For CCc1c(OC)cc2c(c1O)C(=O)C[C@@]1(OC)O[C@@H](C(=O)OC)C[C@@]21O, the Activity (Fusarium oxysporum [7]) was “inactive”, the Activity (Alternaria longipes [1]) was “inactive” and the Activity (Verticillium albo-atrum [8]) was “inactive”. The Activity (Fusarium verticillioides [9]) was “inactive” and the Activity (Fusarium graminearum [10]) was “inactive”.
